Twelve molecules from ChEMBL document CHEMBL4020714, “Design, synthesis, and evaluation of curcumin derivatives as Nrf2 activators and cytoprotectors against oxidative death” (Eur J Med Chem, 2017) can be followed below.

Each structure is given as a SMILES string. Activity calls are given as the source filed them. The calls are words filed in the database; no cut-off is given here.

One series has as its system HepG2. The experiment in a line: Cytotoxicity against human HepG2 cells assessed as reduction in cell viability at 5 uM after 24 hrs by MTT assay. Format: cell-based. The settings on record: hepg2, 24 h. In a few lines: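 MTT viability in HepG2 cells (5×10^3/well) after 24 h exposure to compound at 5 μM. Formazan dissolved in DMSO and absorbance read at 570 nm. Mean ± SD of three independent experiments.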
A general note: Tetrazolium dyes change colour on reduction, which living cells bring about.

The target of series [1] is T1, Nuclear factor erythroid 2-related factor 2 (Homo sapiens) (UniProt Q16236).
T1 sequence (whole entry): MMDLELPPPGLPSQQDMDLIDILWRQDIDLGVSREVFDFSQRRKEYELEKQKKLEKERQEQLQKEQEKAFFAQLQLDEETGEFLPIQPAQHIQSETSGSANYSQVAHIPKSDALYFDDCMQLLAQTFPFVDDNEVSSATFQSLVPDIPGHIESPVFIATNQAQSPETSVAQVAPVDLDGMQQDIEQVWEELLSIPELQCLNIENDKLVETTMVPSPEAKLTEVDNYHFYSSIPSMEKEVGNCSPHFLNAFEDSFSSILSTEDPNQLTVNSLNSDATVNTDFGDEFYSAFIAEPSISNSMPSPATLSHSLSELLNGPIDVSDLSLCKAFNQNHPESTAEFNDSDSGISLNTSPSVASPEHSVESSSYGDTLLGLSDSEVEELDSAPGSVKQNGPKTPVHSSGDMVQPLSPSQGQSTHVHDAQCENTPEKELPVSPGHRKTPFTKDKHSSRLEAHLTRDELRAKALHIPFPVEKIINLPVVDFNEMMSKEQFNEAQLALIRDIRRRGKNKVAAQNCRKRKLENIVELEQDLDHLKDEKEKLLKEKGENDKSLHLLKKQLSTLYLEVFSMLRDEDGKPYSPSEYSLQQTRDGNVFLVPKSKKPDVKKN
Kind of series: Activation of Nrf2 in human HepG2 cells assessed as cytoprotection against t-BHP-induced oxidative cell death at 5 uM incubated for 24 hrs followed by compound removal with subsequent incubation with 900 uM of t-BHP for 6 hrs by MTT assay. The format is cell-based. In a few lines: (§1)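 HepG2 cells (5×10^3/well) seeded and grown 24 h in 1640 medium with 10% FBS at 37 °C and 5% CO2. Compound is added for 24 h, then removed, and cells are challenged with 900 μM t-BHP for 6 h at 37 °C. MTT (0.5 mg/mL) is added for 4 h, formazan dissolved in DMSO, and absorbance read at 570 nm. Where used, inhibitors are added 1 h before compound. Mean ± SD of three independent experiments.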

Series [2] can be described thus: Stability of the compound in PBS at 40 uM at pH 7.4 at 25 degC measured for 30 mins by UV-Vis spectrophotometric analysis. The format is physicochemical. To be noted: buffer, pH 7.4, 0.5 h. In a few lines: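 Compound at 40 μM in PBS (pH 7.4) at 25 °C. UV-visible absorption spectra recorded every 2 min for 30 min against blanks of solution plus DMSO.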
Series [3] addresses T1, Nuclear factor erythroid 2-related factor 2 (Homo sapiens). The experiment in a line: Activation of Nrf2 in human HepG2 cells assessed as increase in GCLM expression level at 20 uM by Western blot analysis. The format is cell-based. An outline of the steps: (§2)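 HepG2 cells (2×10^6/well) treated at the indicated concentrations and times. Whole-cell lysates, or nuclear and cytoplasmic fractions, are prepared and quantified by BCA. Samples are run at 40 μg/lane on 12% SDS-PAGE, transferred to nitrocellulose, probed with specific antibodies and HRP secondary (1/5000), and detected by ECL. Where used, LY294002 (15 μM), SP600125 (25 μM) or DTT (400 μM) is added 1 h before compound.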
(In general: In western blotting, separated proteins are transferred to a membrane and probed.)

Series [4] shares this target. Kind of series: Activation of Nrf2 in human HepG2 cells assessed as cytoprotective activity against t-BHP-induced oxidative cell death at 20 uM incubated for 24 hrs followed by compound removal with subsequent incubation with 900 uM of t-BHP for 6 hrs by MTT assay. Format: cell-based. In a few lines:
as §1

For series [5] the target is unchanged. Kind of series: Activation of Nrf2 in human HepG2 cells assessed as increase in HO-1 expression level at 20 uM by Western blot analysis. Format: cell-based. An outline of the steps:
as §2

Series [6] shares this target. The experiment in a line: Activation of Nrf2 in human HepG2 cells assessed as increase in Nrf2 expression level at 20 uM by Western blot analysis. The format is cell-based. An outline of the steps: as §2
For series [7] the target is unchanged. Kind of series: Activation of Nrf2 in human HepG2 cells assessed as increase in GCLC expression level at 20 uM by Western blot analysis. The format is cell-based. In a few lines:
as §2

The target is the same in series [8]. Kind of series: Activation of Nrf2 in human HepG2 cells assessed as increase in HO-1 expression level after 3 hrs by Western blot analysis. Format: cell-based. An outline of the steps:
as §2

Series [9] shares this target. Kind of series: Activation of Nrf2 in human HepG2 cells assessed as increase in GCLC expression level after 3 hrs by Western blot analysis. Format: cell-based. In a few lines: as §2
Series [10] shares this target. The experiment in a line: Activation of Nrf2 in human HepG2 cells assessed as increase in GCLM expression level after 3 hrs by Western blot analysis. The format is cell-based. An outline of the steps:
as §2

Series [11] shares this target. Kind of series: Activation of Nrf2 in human HepG2 cells assessed as increase in Nrf2 expression level after 3 hrs by Western blot analysis. Format: cell-based. In a few lines: as §2

With `COc1ccccc1/C=C/C(=O)C(C)(C)C(=O)/C=C/c1ccccc1OC`, the Activity result in the series with HepG2 is recorded as “Non-Toxic”. Also, in [1], the result was Active.

For the molecule `COc1ccc(/C=C/C(=O)C(C)(C)C(=O)/C=C/c2ccc(OC)c(OC)c2)cc1OC`, in the series on HepG2, the Activity entry is “Non-Toxic”. Also, in series [1], the outcome was Active. For the same molecule, the Stability entry in [2] is listed as “Unstable”.

For `COc1cccc(OC)c1/C=C/C(=O)C(C)(C)C(=O)/C=C/c1c(OC)cccc1OC`, in the series with HepG2, the Activity entry was “Non-Toxic”. The outcome in series [1] was Active.

Regarding `COc1cc(/C=C/C(=O)CC(=O)/C=C/c2ccc(O)c(OC)c2)ccc1O` [CURCUMIN], in the series with HepG2, the Activity result is listed as “Non-Toxic”. Besides, the result in series [1] was Active. Also, in series [2], the Stability result is given as “Unstable”.

With `CC(C)(C(=O)/C=C/c1ccccc1C(F)(F)F)C(=O)/C=C/c1ccccc1C(F)(F)F`, the Activity entry in the series on HepG2 is recorded as “Non-Toxic”. For the same molecule, the outcome in series [1] was Active.

For `CC(C)(C(=O)/C=C/c1ccccc1O)C(=O)/C=C/c1ccccc1O`, the Activity result with HepG2 is listed as “Non-Toxic”. In addition, in [1], the outcome was Active.

Consider `COc1cccc(/C=C/C(=O)C(C)(C)C(=O)/C=C/c2cccc(OC)c2)c1`, for which the Activity entry with HepG2 was “Non-Toxic”. The result in [1] was Active.

In the case of `CC(C)(C)c1cc(O)ccc1O`, the outcome in series [3], in [4], in series [5], in [6] and in series [7] was Active.

With `COc1cc(/C=C/C(=O)C(C)(C)C(=O)/C=C/c2cc(OC)c(OC)c(OC)c2)cc(OC)c1OC`, in the series with HepG2, the Activity result is listed as “Non-Toxic”. In [1], the result was Active.

As for `CC(C)(C(=O)/C=C/c1ccccc1)C(=O)/C=C/c1ccccc1`, the Activity entry with HepG2 was “Non-Toxic”. Moreover, the result in [8], in series [9], in [10] and in series [11] was inactive. The outcome in series [1] was Active. For the same molecule, the Stability result in [2] is given as “Unstable”.

Turning to `CC(C)(C(=O)CCc1ccc(O)c(O)c1)C(=O)CCc1ccc(O)c(O)c1`, the Activity result in the series on HepG2 is reported as “Non-Toxic”. Moreover, the result in series [8], in series [9], in series [10] and in series [11] was inactive. In addition, the outcome in series [1] was Active.

`COc1cc(/C=C/C(=O)C(C)(C)C(=O)/C=C/c2ccc(O)c(OC)c2)ccc1O`: the Activity entry in the series on HepG2 was “Non-Toxic”. Further, the result in [1] was Active. Moreover, the Stability result in series [2] was “Stable”.
